Experimental data taken from ChEMBL document CHEMBL1123345, “2-Alkyl-substituted 1,1-bis(4-acetoxyphenyl)-2-phenylethenes. Estrogen receptor affinity, estrogenic and antiestrogenic properties, and mammary tumor inhibiting activity” (1986).

Assays:
[1] = system: Mus musculus; experiment: In vivo inhibition of hormone-dependent MXT mammary tumor in mice; format: functional
How it was run: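 BDF1 mice bearing transplanted hormone-dependent MXT mammary tumor (line 3.2). From day 1 after transplantation, compounds given sc 3 times weekly in olive oil (0.1 mL/mouse) for 6 weeks, at doses equimolar to 3 × 8 mg/kg per week. Tumors excised, washed in 0.9% NaCl, blotted, weighed. T/C % = treated/solvent-control tumor weight × 100, mean of 10 animals. Mann–Whitney–Wilcoxon U test, α ≤ 0.05.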

[2] = target: T1, Estrogen receptor (Mus musculus) (UniProt O08537+P19785); experiment: Anti-estrogenic effect in uterotrophic assay in immature mice at 1.0 ug dose; format: functional
How it was run: (§1)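 Immature female NMRI mice (10–12 g, 20 days old, 10 per group) given test compound sc daily for 3 days in olive oil (0.1 mL/mouse), dose per animal per day, with estrone stimulating uterine growth. Uteri removed 24 h after last injection, Bouin-fixed, dried and weighed. Read-out is % inhibition of estrone-stimulated uterine growth.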

[3] = target: T1, Estrogen receptor (Mus musculus); experiment: Estrogenic effect in uterotrophic assay in immature mice at 25 ug dose; format: functional
How it was run: (§2)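 Immature female NMRI mice (10–12 g, 20 days old, 10 per group) injected sc daily for 3 days with compound in olive oil (0.1 mL/mouse), dose per animal per day. Uteri removed 24 h after last dose, Bouin-fixed, dried, weighed. Effect = uterus dry weight (mg)/body weight (g) × 100. Activity = (E_T − E_V)/(E_S − E_V) × 100, with estrone 0.4 μg standard as 100%.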

[4] = target: T1, Estrogen receptor (Mus musculus); experiment: Anti-estrogenic effect in uterotrophic assay in immature mice at 5 ug dose; format: functional; how it was run: as §1
[5] = target: T1, Estrogen receptor (Mus musculus); experiment: In vivo inhibition of uterine growth in hormone-dependent MXT mammary tumor bearing mice; format: functional, organism-based
How it was run: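 MXT tumor-bearing BDF1 mice dosed sc 3 times weekly for 6 weeks in olive oil at doses equimolar to 3 × 8 mg/kg per week. Uterotrophic effect measured at end of therapy. T/C % = treated/solvent-control uterotrophic effect × 100, mean of 10 animals. U test (Wilcoxon, Mann, Whitney), α ≤ 0.05.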

[6] = target: T1, Estrogen receptor (Mus musculus); experiment: Estrogenic effect in uterotrophic assay in immature mice at 100 ug dose; format: functional; how it was run: as §2
[7] = target: T1, Estrogen receptor (Mus musculus); experiment: Estrogenic effect in uterotrophic assay in immature mice at 5 ug dose; format: functional; how it was run: as §2
[8] = target: T1, Estrogen receptor (Mus musculus); experiment: Estrogenic effect in uterotrophic assay in immature mice at 1 ug dose; format: functional; how it was run: as §2
[9] = target: T1, Estrogen receptor (Mus musculus); experiment: Anti-estrogenic effect in uterotrophic assay in immature mice at 25 ug dose; format: functional; how it was run: as §1

T1 sequence (O08537 whole entry, looked up): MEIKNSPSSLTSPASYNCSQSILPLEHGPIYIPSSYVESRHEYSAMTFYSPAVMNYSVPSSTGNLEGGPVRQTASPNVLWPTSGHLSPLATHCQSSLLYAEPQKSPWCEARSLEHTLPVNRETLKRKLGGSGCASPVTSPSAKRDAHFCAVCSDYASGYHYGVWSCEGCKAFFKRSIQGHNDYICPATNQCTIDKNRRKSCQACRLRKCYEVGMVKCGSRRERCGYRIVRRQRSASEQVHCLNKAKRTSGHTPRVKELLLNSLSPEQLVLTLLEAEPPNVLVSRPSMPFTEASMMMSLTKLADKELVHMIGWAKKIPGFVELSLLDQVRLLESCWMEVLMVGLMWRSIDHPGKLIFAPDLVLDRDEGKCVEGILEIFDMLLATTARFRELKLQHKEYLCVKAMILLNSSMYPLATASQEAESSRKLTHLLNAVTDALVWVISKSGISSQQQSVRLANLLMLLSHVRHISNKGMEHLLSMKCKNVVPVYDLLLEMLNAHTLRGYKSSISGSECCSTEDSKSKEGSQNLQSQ
T1 sequence (P19785 whole entry, looked up): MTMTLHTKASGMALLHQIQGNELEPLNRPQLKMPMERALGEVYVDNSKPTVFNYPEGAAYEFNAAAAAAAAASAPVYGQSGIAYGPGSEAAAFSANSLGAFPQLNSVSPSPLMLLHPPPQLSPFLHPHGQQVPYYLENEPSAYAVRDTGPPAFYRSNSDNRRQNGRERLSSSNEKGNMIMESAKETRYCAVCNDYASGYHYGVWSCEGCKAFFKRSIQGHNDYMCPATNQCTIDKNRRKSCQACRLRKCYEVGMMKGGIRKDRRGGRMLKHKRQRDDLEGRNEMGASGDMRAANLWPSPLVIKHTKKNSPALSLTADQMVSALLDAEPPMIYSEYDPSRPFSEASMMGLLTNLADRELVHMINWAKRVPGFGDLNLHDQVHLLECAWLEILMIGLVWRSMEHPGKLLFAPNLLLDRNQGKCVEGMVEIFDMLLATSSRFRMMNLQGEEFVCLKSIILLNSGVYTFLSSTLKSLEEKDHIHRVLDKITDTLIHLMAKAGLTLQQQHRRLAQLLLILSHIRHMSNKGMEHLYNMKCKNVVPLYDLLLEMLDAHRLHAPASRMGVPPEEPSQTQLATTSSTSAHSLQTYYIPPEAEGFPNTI

| SMILES | T/C [1] [%] | inhibition [2] [%] | Activity [3] | inhibition [4] [%] | T/C [5] [%] | Activity [6] | Activity [7] | Activity [8] | inhibition [9] [%] |
| --- | --- | --- | --- | --- | --- | --- | --- | --- | --- |
| CC/C(=C(\c1ccccc1)c1ccc(OCCN(C)C)cc1)c1ccccc1 [TAMOXIFEN] | 9.8 | – | – | – | – | – | – | – | – |
| CCC(=C(c1ccc(OC(C)=O)cc1)c1ccc(OC(C)=O)cc1)c1ccccc1 | 0.4 | 0 | 98 | 0 | 124 | 107 | 72 | 37 | – |
| CC(=O)Oc1ccc(C(=Cc2ccccc2)c2ccc(OC(C)=O)cc2)cc1 | 64.3 | 26 | 99 | 0 | 54.8 | 116 | 13 | 11 | – |
| CC(=O)Oc1ccc(C(=C(C)c2ccccc2)c2ccc(OC(C)=O)cc2)cc1 | 0.3 | – | 83 | – | 120 | 78 | 108 | 125 | – |
| CC(=O)Oc1ccc(C(=C(CC(F)(F)F)c2ccccc2)c2ccc(OC(C)=O)cc2)cc1 | 43.1 | 0 | 108 | – | 128 | 86 | 140 | 62 | – |
| CCC1(c2ccccc2)OC1(c1ccc(OC(C)=O)cc1)c1ccc(OC(C)=O)cc1 (stereo not drawn) | 78.9 | 23 | 33 | 5 | 77.9 | 60 | 2 | 2 | 0 |
| CCC(c1ccccc1)C(c1ccc(OC(C)=O)cc1)c1ccc(OC(C)=O)cc1 (stereo not drawn) | 69.1 | 27 | 79 | 0 | 73.7 | 83 | 42 | 17 | – |
| CCCC(=C(c1ccc(OC(C)=O)cc1)c1ccc(OC(C)=O)cc1)c1ccccc1 | 61.1 | 19 | 90 | 0 | 93.3 | 114 | 42 | 31 | – |
| CC(=O)Oc1ccc(C(=C(c2ccccc2)C(C)C)c2ccc(OC(C)=O)cc2)cc1 | 0.2 | 0 | 100 | 0 | 128 | 117 | 87 | 60 | – |
